TLR4 MyD88 comp = TLR4-MyD88 interaction inhibition in cells. O00206+Q99836. HeLa CL3-4 TLR4/MyD88 BLA complementation, FRET ratio. inhibition, % at 8.4 µM. 200,000 compounds, 0.18% hits. AID 861; in the data active means inhibition above about 25%;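 further: 0% = vehicle and 100% = reference inhibitor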
NOD2 RIPK2 PPI = inhibitors of human NOD2-RIPK2 interaction | AID 624267 | inhibition, % at 4.98 µM | O43353 | 360,000 compounds, 0.38% hits | CHO BLA complementation NOD2-RIPK2, CCF4 ratio; in the data active means inhibition above about 21%;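 further: 0% = vehicle only and 100% = reference blocker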
MC4R barr agon = agonists of human melanocortin 4 receptor (MC4R) beta-arrestin | 360,000 compounds, 0.98% hits | P32245 | U2OS MC4R beta-arrestin complementation, luminescence; percent of melanotan II response, DMSO zero | AID 540308 | activation, % at 8.9 µM;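 active means activation above a per-plate cutoff, the mean activation of sample wells on that plate plus 3 SD, cut at about 8% in these data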
MC4R antagonist = blocks human MC4R cAMP signaling; P32245; MC4R-expressing cells, MTII-stimulated cAMP, LANCE TR-FRET; inhibition, % at 6.5 µM; 360,000 compounds, 0.48% hits;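 active means inhibition above its plate's cutoff, the mean of tested wells on that plate plus 3 SD, cut at about 29% in these data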;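 further: 0% = Melanotan II alone and 100% = Melanotan II plus saturating MCL0020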
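Assay system: U2OS-MC4R stable cell line; Also added: Melanotan II; Technique: Eu-cAMP/anti-cAMP TR-FRET, emission 671 nm; Times: 30-min compound, 1-h challenge, 1-h detection, room temperature.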
TLR9-MyD88 block = blocks human TLR9 binding to MyD88; CHO BLA complementation TLR9-MyD88, CCF4 FRET ratio; inhibition, % at 4.98 µM; 340,000 compounds, 0.21% hits;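 active means inhibition above the mean over all tested compounds plus 3 SD, cut at about 21% in these data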;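 further: 0% = DMSO only wells and 100% = clavulanate BLA inhibitor control wells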
NTR1 agonist = activates human neurotensin receptor 1 | P30989 | NTR1-U2OS beta-arrestin-GFP spot imaging, agonist mode | activation, % at 20 µM | 330,000 compounds, 0.17% hits | AID 493036;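 active means activation at or above 40% of the spot to cytoplasm intensity ratio, with at least 20 cells analyzed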;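 further: 0% = DMSO without peptide and 100% = 100 nM NTR1 peptide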
* marks the source's active call; other numbers are inactive results; . = not tested or not shown. Shown are actives, neighbours in structure and some others; about 1.9% of the full set was active somewhere.

SMILES	TLR4 MyD88 comp	NOD2 RIPK2 PPI	MC4R barr agon	MC4R antagonist	TLR9-MyD88 block	NTR1 agonist
CCOC(=O)C1CCN(C(=S)NC2CC3C=CC2C3)CC1 (stereo not drawn)	.	-1	-1	13	.	1
N#Cc1ccc(OCC(=O)Nc2nc(-c3cccnc3)cs2)cc1	.	-3	9.1*	4	-8	0
FC(F)(F)c1cnc2c(-c3ccccc3)n[nH]c2c1	-3	-7	0	0	.	6
O=C(Nc1ccncc1)c1cc(-c2cccc(Br)c2)nc2ccccc12	.	-12	22*	18	3	15
Cc1ccc(NC(=O)c2ccccc2OCC(=O)c2ccccc2)cc1	1	3	8.6*	18	2	7
O=C(Nc1ccsc1C(=O)NC1CCCCC1)c1ccc(F)cc1	12	2	12*	15	3	10
O=C1C(=O)c2c(C(=O)c3ccccc3)coc2-c2ccccc21	11	-6	8.7*	-16	-2	9
Cc1ccc(-c2nnn(CC(=O)Nc3ccc(S(=O)(=O)N4CCC(C)CC4)cc3)n2)cc1	-2	-11	13*	-4	1	6
CC(=O)Oc1ccccc1C1C[C@]2(C)CC(=O)NC2N1C(C)=O (stereo partly drawn)	-7	-1	0	1	7	0
CCn1nc(NC(=O)Cc2ccc(OC)cc2)c2cc3cccc(C)c3nc21	.	4	9.3*	10	-5	6
Cc1cc2nccc(-c3ccc(F)cc3)n2n1	.	-1	1	16	-2	0
O=C(c1ccc(Cl)c(Cl)c1)c1cc(-c2ccccn2)c(N2CCOCC2)s1	22	24*	-4	-4	11	2
O=C1C=C(O)c2cccc(O)c2C1=O	.	2	-1	6	2	4
Cc1cc2n(n1)C(c1ccccc1)CC(c1ccc(Br)cc1)=N2 (stereo not drawn)	-10	22*	0	5	24*	.
C=CCn1c(-c2cccc(Cl)c2)n[nH]c1=S	-6	-13	-2	12	4	0
CCCCNc1c(-c2ccc(SC(C)CC)cc2)nc2cnccn12 (stereo not drawn)	.	69*	5	18	54*	33
Cc1cccc(-n2ncc3c(N4CC(C)CC(C)C4)ncnc32)c1 (stereo not drawn)	-14	-12	8.4*	-2	9	3
CCOc1ccc(CNC(=O)CCCN2C(=O)C(c3ccccc3)Oc3cccnc32)cc1 (stereo not drawn)	.	-2	9.1*	3	-3	0
Cc1cc(Cl)ccc1OCC(=O)N[C@@H](Cc1ccccc1)c1nc2ccccc2[nH]1	5	-10	13*	4	1	2
COc1ccc(Nc2nc3cc(-c4sccc4C)sc3c(=O)n2C)cc1OC	.	5	-2	4	.	.
Cc1ccc(Cn2ccsc2=NC(=O)COC(=O)c2ccc(NC(=O)CC#N)cc2)cc1	.	-13	-2	5	6	1
O=Cc1c(SCCO)nc2ccccn2c1=O	.	-4	-1	-1	-9	1
Cc1ccc(CNC(=O)/C=C/[C@H]2O[C@@H](n3cc(C)c(=O)[nH]c3=O)C[C@@H]2O)o1	.	-6	.	.	.	.
O=C(OCCN1CCCCC1)c1ccccc1Cl	-3	-8	1	-2	6	-2
COc1ccc(C(=O)N2CCC2(C)C(=O)NC(C)C)c(OC)c1 (stereo not drawn)	.	-10	0	1	.	.
COc1ccc(-n2nc(C(=O)NCC(=O)Nc3cccc(Cl)c3)c3ccccc3c2=O)cc1OC	.	2	-2	5	-1	3
CCOC(=O)c1c(NC(=O)COC(=O)CC(NC(C)=O)c2ccccc2)sc(C(=O)NC)c1C (stereo not drawn)	.	-6	-3	9	4	0
O=C(CSc1ccccn1)Nc1cccc(NC(=O)CSc2ccccn2)n1	-13	-13	9.1*	-1	6	-1
COc1ccc(OCCSc2nnc(C)n2-c2ccccc2)cc1	-14	8	-2	3	6	-1
Cc1ccccc1C(=O)NC1CCN(C(=O)Nc2ccc(F)cc2)CC1	.	-2	-1	2	1	1
